Results: ChEMBL document CHEMBL5058577, “EUbOPEN Chemogenomics Library 2 (Multiplex)” (2022)

Test system: U2OS
Test: Multiplex assay against U2OS
Type: toxicity, cell-based
Conditions: human
Outline: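 Per cents of healthy-nucleus cells form the tubulin, mitochondrial-mass and membrane-permeability phenotype values. Live cells were stained at seeding with Hoechst33342, BioTracker Green Microtubule Cytoskeleton Dye, MitoTracker Red and Annexin V Alexa Fluor 680. After compound addition they were imaged on a CQ1 microscope at 37°C and 5% CO2, and CellPathfinder machine-learning gating split them into Hoechst high-intensity objects or normal cells, normal cells into healthy, pyknosed or fragmented nuclei, and pyknosed cells into mitotic or apoptotic.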

[1] = 12 h, 1 µM, compound concentration 1 uM, replicate 1
[2] = 12 h, 1 µM, compound concentration 1 uM, replicate 2
[3] = 12 h, 10 µM, compound concentration 10 uM, replicate 1
[4] = 12 h, 10 µM, compound concentration 10 uM, replicate 2
[5] = 24 h, 1 µM, compound concentration 1 uM, replicate 1
[6] = 24 h, 1 µM, compound concentration 1 uM, replicate 2
[7] = 24 h, 10 µM, compound concentration 10 uM, replicate 1
[8] = 24 h, 10 µM, compound concentration 10 uM, replicate 2
[9] = 48 h, 1 µM, compound concentration 1 uM, replicate 1
[10] = 48 h, 1 µM, compound concentration 1 uM, replicate 2
[11] = 48 h, 10 µM, compound concentration 10 uM, replicate 1
[12] = 48 h, 10 µM, compound concentration 10 uM, replicate 2

With C[C@H](NC(=O)CNC(=O)c1cccc(Cl)c1)c1ccccc1 the “Population Apoptotic (%)” value [1] was 78%, the “Population Fragmented Nuclei (%)” value [1] was 26% and the “Population Healthy Nuclei (%)” value [1] was 61%. For the same compound, the “Population Hoechst High Intensity Objects (%)” value [1] was 3%, the “Population Membrane Permeable-Phenotype (%)” value [1] was 6% and the “Population Mitochondria Different-Phenotype (%)” value [1] was 4%. For the same compound, the “Population Mitotic Cells (%)” value [1] was 21%, the “Population Normal (%)” value [1] was 96% and the “Population Pyknosed Nuclei (%)” value [1] was 12%. The “Population Tubulin-Different-Phenotype (%)” value [1] was 2%, the “Total Cell Count” value [1] was 242 and the “Population Apoptotic (%)” value [2] was 71%. The “Population Fragmented Nuclei (%)” value [2] was 20%, the “Population Healthy Nuclei (%)” value [2] was 68% and the “Population Membrane Permeable-Phenotype (%)” value [2] was 8%. For the same compound, the “Population Mitochondria Different-Phenotype (%)” value [2] was 2%, the “Population Mitotic Cells (%)” value [2] was 28% and the “Population Pyknosed Nuclei (%)” value [2] was 11%. The “Total Cell Count” value [2] was 124, the “Population Apoptotic (%)” value [3] was 68% and the “Population Fragmented Nuclei (%)” value [3] was 24%. The “Population Healthy Nuclei (%)” value [3] was 63%, the “Population Hoechst High Intensity Objects (%)” value [3] was 2% and the “Population Membrane Permeable-Phenotype (%)” value [3] was 9%. The “Population Mitochondria Different-Phenotype (%)” value [3] was 3%, the “Population Mitotic Cells (%)” value [3] was 31% and the “Population Normal (%)” value [3] was 97%. The “Population Pyknosed Nuclei (%)” value [3] was 11%, the “Population Tubulin-Different-Phenotype (%)” value [3] was 4% and the “Total Cell Count” value [3] was 198. For the same compound, the “Population Apoptotic (%)” value [4] was 66%, the “Population Fragmented Nuclei (%)” value [4] was 13% and the “Population Healthy Nuclei (%)” value [4] was 82%. For the same compound, the “Population Hoechst High Intensity Objects (%)” value [4] was 0%, the “Population Membrane Permeable-Phenotype (%)” value [4] was 2% and the “Population Mitotic Cells (%)” value [4] was 33%. The “Population Normal (%)” value [4] was 100%, the “Population Pyknosed Nuclei (%)” value [4] was 4% and the “Population Tubulin-Different-Phenotype (%)” value [4] was 2%. For the same compound, the “Total Cell Count” value [4] was 150, the “Population Apoptotic (%)” value [5] was 79% and the “Population Fragmented Nuclei (%)” value [5] was 19%. For the same compound, the “Population Healthy Nuclei (%)” value [5] was 71%, the “Population Hoechst High Intensity Objects (%)” value [5] was 2% and the “Population Membrane Permeable-Phenotype (%)” value [5] was 7%. For the same compound, the “Population Mitochondria Different-Phenotype (%)” value [5] was 2%, the “Population Mitotic Cells (%)” value [5] was 20% and the “Population Normal (%)” value [5] was 97%. The “Population Pyknosed Nuclei (%)” value [5] was 8%, the “Population Tubulin-Different-Phenotype (%)” value [5] was 2% and the “Total Cell Count” value [5] was 275. For the same compound, the “Population Apoptotic (%)” value [6] was 88%, the “Population Healthy Nuclei (%)” value [6] was 69% and the “Population Membrane Permeable-Phenotype (%)” value [6] was 4%. The “Population Mitochondria Different-Phenotype (%)” value [6] was 4%, the “Population Mitotic Cells (%)” value [6] was 11% and the “Population Pyknosed Nuclei (%)” value [6] was 10%. The “Population Tubulin-Different-Phenotype (%)” value [6] was 0%, the “Total Cell Count” value [6] was 168 and the “Population Apoptotic (%)” value [7] was 90%. For the same compound, the “Population Fragmented Nuclei (%)” value [7] was 24%, the “Population Healthy Nuclei (%)” value [7] was 61% and the “Population Hoechst High Intensity Objects (%)” value [7] was 1%. For the same compound, the “Population Membrane Permeable-Phenotype (%)” value [7] was 6%, the “Population Mitochondria Different-Phenotype (%)” value [7] was 4% and the “Population Mitotic Cells (%)” value [7] was 9%. For the same compound, the “Population Normal (%)” value [7] was 98%, the “Population Pyknosed Nuclei (%)” value [7] was 13% and the “Population Tubulin-Different-Phenotype (%)” value [7] was 2%. For the same compound, the “Total Cell Count” value [7] was 239, the “Population Apoptotic (%)” value [8] was 71% and the “Population Fragmented Nuclei (%)” value [8] was 12%. The “Population Healthy Nuclei (%)” value [8] was 83%, the “Population Membrane Permeable-Phenotype (%)” value [8] was 4% and the “Population Mitochondria Different-Phenotype (%)” value [8] was 2%. The “Population Mitotic Cells (%)” value [8] was 28%, the “Population Pyknosed Nuclei (%)” value [8] was 3% and the “Population Tubulin-Different-Phenotype (%)” value [8] was 3%. The “Total Cell Count” value [8] was 189, the “Population Apoptotic (%)” value [9] was 74% and the “Population Fragmented Nuclei (%)” value [9] was 18%. The “Population Healthy Nuclei (%)” value [9] was 71%, the “Population Hoechst High Intensity Objects (%)” value [9] was 3% and the “Population Membrane Permeable-Phenotype (%)” value [9] was 6%. For the same compound, the “Population Mitochondria Different-Phenotype (%)” value [9] was 3%, the “Population Mitotic Cells (%)” value [9] was 25% and the “Population Normal (%)” value [9] was 96%. The “Population Pyknosed Nuclei (%)” value [9] was 10%, the “Population Tubulin-Different-Phenotype (%)” value [9] was 1% and the “Total Cell Count” value [9] was 401. For the same compound, the “Population Apoptotic (%)” value [10] was 100%, the “Population Fragmented Nuclei (%)” value [10] was 17% and the “Population Healthy Nuclei (%)” value [10] was 70%. The “Population Hoechst High Intensity Objects (%)” value [10] was 2%, the “Population Membrane Permeable-Phenotype (%)” value [10] was 4% and the “Population Mitotic Cells (%)” value [10] was 0%. For the same compound, the “Population Normal (%)” value [10] was 97%, the “Population Pyknosed Nuclei (%)” value [10] was 11% and the “Population Tubulin-Different-Phenotype (%)” value [10] was 2%. For the same compound, the “Total Cell Count” value [10] was 205, the “Population Apoptotic (%)” value [11] was 81% and the “Population Fragmented Nuclei (%)” value [11] was 19%. For the same compound, the “Population Healthy Nuclei (%)” value [11] was 73%, the “Population Hoechst High Intensity Objects (%)” value [11] was 2% and the “Population Membrane Permeable-Phenotype (%)” value [11] was 6%. For the same compound, the “Population Mitochondria Different-Phenotype (%)” value [11] was 2%, the “Population Mitotic Cells (%)” value [11] was 18% and the “Population Normal (%)” value [11] was 97%. The “Population Pyknosed Nuclei (%)” value [11] was 7%, the “Population Tubulin-Different-Phenotype (%)” value [11] was 4% and the “Total Cell Count” value [11] was 311. For the same compound, the “Population Apoptotic (%)” value [12] was 100%, the “Population Fragmented Nuclei (%)” value [12] was 12% and the “Population Healthy Nuclei (%)” value [12] was 80%. For the same compound, the “Population Hoechst High Intensity Objects (%)” value [12] was 1%, the “Population Membrane Permeable-Phenotype (%)” value [12] was 4% and the “Population Mitochondria Different-Phenotype (%)” value [12] was 1%. For the same compound, the “Population Mitotic Cells (%)” value [12] was 0%, the “Population Normal (%)” value [12] was 98% and the “Population Tubulin-Different-Phenotype (%)” value [12] was 1%. The “Total Cell Count” value [12] was 279.
